Results reported in ChEMBL document CHEMBL1157562, “Piperazinyl glutamate pyridines as potent orally bioavailable P2Y12 antagonists for inhibition of platelet aggregation” (J Med Chem, 2010).

Tests used:
[1] = Antiplatelet aggregation activity against adenosine diphosphate-induced human platelet rich plasma assessed as inhibition of platelet aggregation by turbidimetric method; type: functional; conditions: Homo sapiens, Platelet, Plasma
In short: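 Human PRP, prepared by two-step centrifugation and adjusted to 330 000 platelets/μL with PPP. Compound was preincubated 5 min at 37 °C in 0.5% DMSO, then 20 μM ADP was added. OD626 was read kinetically for 15 min at 37 °C with mixing between reads.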

P2Y purinoceptor 12 = P2Y purinoceptor 12 (Homo sapiens, UniProt Q9H244); assay: Displacement of [33P]ADP from human recombinant P2Y12 receptor expressed in CHO cells; type: cell-based
P2Y purinoceptor 12, sequence (Q9H244 whole entry): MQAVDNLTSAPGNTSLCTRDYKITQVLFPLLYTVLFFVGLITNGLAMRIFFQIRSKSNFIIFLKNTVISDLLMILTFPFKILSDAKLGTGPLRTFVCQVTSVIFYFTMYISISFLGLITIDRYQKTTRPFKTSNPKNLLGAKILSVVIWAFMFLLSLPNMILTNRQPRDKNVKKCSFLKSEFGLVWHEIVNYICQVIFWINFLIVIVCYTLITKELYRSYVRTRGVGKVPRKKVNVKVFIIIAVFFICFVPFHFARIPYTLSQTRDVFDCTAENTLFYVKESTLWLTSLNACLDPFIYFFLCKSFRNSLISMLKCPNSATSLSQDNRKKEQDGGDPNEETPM
In short: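 Washed membranes from CHO cells expressing synthetic human P2Y12, incubated 1 h at room temperature with 0.2 nM 33P-MeSADP in 50 mM Tris/100 mM NaCl/1 mM EDTA. Compound was tested as a 7-point 3-fold series in triplicate. Nonspecific binding was defined with 300 nM 2-MeSADP, followed by filtration.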

Structure (SMILES) | IC50 [1] | Ki (P2Y purinoceptor 12)
CCCCCN1CCN(C(=O)[C@H](CCC(=O)O)NC(=O)c2cccc(-c3ccccc3)n2)CC1 | > 100 µM | > 3.59 µM
CCOC(=O)N1CCN(C(=O)CNC(=O)c2cccc(-c3ccccc3)n2)CC1 | > 100 µM | 1.61 µM
CCOC(=O)N1CCN(C(=O)[C@H](CCC(=O)O)NC(=O)c2cc(-c3ccccc3)cc(-c3ccccc3)c2)CC1 | > 100 µM | 0.373 µM
COCCOC(=O)N1CCN(C(=O)[C@H](CCC(=O)O)NC(=O)c2cccc(-c3ccccc3)n2)CC1 | > 100 µM | 0.492 µM
CCOC(=O)N1CCN(C(=O)[C@H](CCC(=O)O)NC(=O)c2cccc(-c3ccccc3)c2)CC1 | > 100 µM | 3.64 µM
CCC(=O)N1CCN(C(=O)[C@H](CCC(=O)O)NC(=O)c2cccc(-c3ccccc3)n2)CC1 | > 100 µM | > 3.59 µM
Cc1cccc(N2CCN(C(=O)[C@H](CCC(=O)O)NC(=O)c3cc(-c4ccccc4)cc(-c4ccccc4)n3)CC2)c1 | > 100 µM | 0.15 µM
Cc1cccc(N2CCN(C(=O)[C@H](CCC(=O)O)NC(=O)c3cccc(-c4ccccc4)c3)CC2)c1 | > 100 µM | 1.31 µM
CC(C)C(=O)N1CCN(C(=O)[C@H](CCC(=O)O)NC(=O)c2cccc(-c3ccccc3)n2)CC1 | > 100 µM | > 3.59 µM
CCCCCS(=O)(=O)N1CCN(C(=O)[C@H](CCC(=O)O)NC(=O)c2cccc(-c3ccccc3)n2)CC1 | > 100 µM | > 3.59 µM
CC(C)(C)CCOC(=O)N1CCN(C(=O)[C@H](CCC(=O)O)NC(=O)c2cccc(-c3ccccc3)n2)CC1 | > 100 µM | 0.042 µM
O=C(O)CC[C@H](NC(=O)c1cccc(-c2ccccc2)n1)C(=O)N1CCN(C(=O)Nc2ccccc2)CC1 | > 100 µM | 0.842 µM
O=C(O)CC[C@H](NC(=O)c1cccc(-c2ccccc2)n1)C(=O)N1CCN(C(=O)OCc2ccccc2)CC1 | > 100 µM | 0.196 µM
CC(C)CN1CCN(C(=O)[C@H](CCC(=O)O)NC(=O)c2cccc(-c3ccccc3)n2)CC1 | > 100 µM | > 3.8 µM
CCCCS(=O)(=O)N1CCN(C(=O)[C@H](CCC(=O)O)NC(=O)c2cccc(-c3ccccc3)n2)CC1 | > 100 µM | > 3.59 µM
CCCN1CCN(C(=O)[C@H](CCC(=O)O)NC(=O)c2cccc(-c3ccccc3)n2)CC1 | > 100 µM | > 3.8 µM
CC(=O)N1CCN(C(=O)[C@H](CCC(=O)O)NC(=O)c2cccc(-c3ccccc3)n2)CC1 | > 100 µM | > 3.59 µM
O=C(O)CC[C@H](NC(=O)c1cccc(-c2ccccc2)n1)C(=O)N1CCN(C(=O)c2ccccc2)CC1 | > 100 µM | 1.88 µM
CCCCCCNC(=O)N1CCN(C(=O)[C@H](CCC(=O)O)NC(=O)c2cccc(-c3ccccc3)n2)CC1 | > 100 µM | 0.054 µM
CN(C)CC(=O)N1CCN(C(=O)[C@H](CCC(=O)O)NC(=O)c2cccc(-c3ccccc3)n2)CC1 | > 100 µM | > 3.59 µM

Structure (SMILES) | IC50 [1] | Ki (P2Y purinoceptor 12)
Cc1cccc(N2CCN(C(=O)[C@H](CCC(=O)O)NC(=O)c3cc(-c4ccccc4)cc(-c4ccccc4)c3)CC2)c1 | > 100 µM | 1.43 µM
Cc1cccc(N2CCN(C(=O)[C@H](CCC(=O)O)NC(=O)c3cc(-c4ccccc4)ccn3)CC2)c1 | > 100 µM | > 5.7 µM
CCCCC(=O)N1CCN(C(=O)[C@H](CCC(=O)O)NC(=O)c2cccc(-c3ccccc3)n2)CC1 | > 100 µM | 1.43 µM
COC(=O)N1CCN(C(=O)[C@H](CCC(=O)O)NC(=O)c2cccc(-c3ccccc3)n2)CC1 | > 100 µM | –
CCOC(=O)N1CCN(C(=O)[C@H](CCC(=O)O)NC(=O)c2ccccn2)CC1 | > 100 µM | > 5.4 µM
CCCS(=O)(=O)N1CCN(C(=O)[C@H](CCC(=O)O)NC(=O)c2cccc(-c3ccccc3)n2)CC1 | > 100 µM | > 3.59 µM
O=C(O)CC[C@H](NC(=O)c1cccc(-c2ccccc2)n1)C(=O)N1CCN(S(=O)(=O)c2ccccc2)CC1 | > 100 µM | 0.842 µM
CCCCCCCCOC(=O)N1CCN(C(=O)[C@H](CCC(=O)O)NC(=O)c2cccc(-c3ccccc3)n2)CC1 | > 100 µM | –
CCCCCOC(=O)N1CCN(C(=O)[C@H](CCC(=O)O)NC(=O)c2cc(N(C)CCOC)cc(-c3ccccc3)n2)CC1 | > 100 µM | 0.0021 µM
CCCCOC(=O)N1CCN(C(=O)[C@H](CCC(=O)O)NC(=O)c2cc(N(C)CCOC)cc(-c3ccccc3)n2)CC1 | > 100 µM | 0.004 µM
O=C(O)CC[C@H](NC(=O)c1cccc(-c2ccccc2)n1)C(=O)N1CCN(C(=O)OCC(F)(F)F)CC1 | > 100 µM | 0.094 µM
O=C(O)CC[C@H](NC(=O)c1cccc(-c2ccccc2)n1)C(=O)N1CCN(C(=O)OC2CCCC2)CC1 | > 100 µM | 0.047 µM
O=C(O)CC[C@H](NC(=O)c1cccc(-c2ccccc2)n1)C(=O)N1CCN(C(=O)OCC2CCC2)CC1 | > 100 µM | 0.028 µM
CCOC(=O)N1CCN(C(=O)[C@H](CCC(=O)O)NC(=O)c2cc(-c3ccccc3)ccn2)CC1 | > 100 µM | > 5.7 µM
CC(C)(C)OC(=O)CC[C@H](NC(=O)c1cccc(-c2ccccc2)n1)C(=O)N1CCNCC1 | > 100 µM | > 5.68 µM
CCS(=O)(=O)N1CCN(C(=O)[C@H](CCC(=O)O)NC(=O)c2cccc(-c3ccccc3)n2)CC1 | > 100 µM | > 3.59 µM
CCCN(CCC)c1cc(C(=O)N[C@@H](CCC(=O)O)C(=O)N2CCN(C(=O)OCC)CC2)nc(-c2ccccc2)c1 | > 100 µM | 0.045 µM
O=C(O)CC[C@H](NC(=O)c1cccc(-c2ccccc2)n1)C(=O)N1CCN(C(=O)OC2CCCCC2)CC1 | > 100 µM | 0.044 µM
Cc1cccc(N2CCN(C(=O)[C@H](CCC(=O)O)NC(=O)c3cccc(-c4ccccc4)n3)CC2)c1 | > 100 µM | –

Results, then the compound that gave them:

IC50 [1] | Ki (P2Y purinoceptor 12) | Structure (SMILES)
> 100 µM | 0.277 µM | CCCNC(=O)N1CCN(C(=O)[C@H](CCC(=O)O)NC(=O)c2cccc(-c3ccccc3)n2)CC1
> 100 µM | > 2.71 µM | CCCCCCN1CCN(C(=O)[C@H](CCC(=O)O)NC(=O)c2cccc(-c3ccccc3)n2)CC1
> 100 µM | 0.055 µM | CCCCCNC(=O)N1CCN(C(=O)[C@H](CCC(=O)O)NC(=O)c2cccc(-c3ccccc3)n2)CC1
> 10 µM | 0.0062 µM | CCCCCOC(=O)N1CCN(C(=O)[C@H](CCC(=O)O)NC(=O)c2cc(NC(C)=O)cc(-c3ccccc3)n2)CC1
76 µM | 0.015 µM | CCOC(=O)N1CCN(C(=O)[C@H](CCC(=O)O)NC(=O)c2cc(-c3ccccc3)cc(-c3ccccc3)n2)CC1
> 10 µM | 0.0086 µM | CCCCCOC(=O)N1CCN(C(=O)[C@H](CCC(=O)O)NC(=O)c2cc(CC3CCCCC3)cc(-c3ccccc3)n2)CC1
> 10 µM | 0.0057 µM | CCCCCOC(=O)N1CCN(C(=O)[C@H](CCC(=O)O)NC(=O)c2cc(NC(=O)CNC)cc(-c3ccccc3)n2)CC1
88 µM | 0.033 µM | CC(C)CCOC(=O)N1CCN(C(=O)[C@H](CCC(=O)O)NC(=O)c2cccc(-c3ccccc3)n2)CC1
> 10 µM | 0.0085 µM | CCCCCOC(=O)N1CCN(C(=O)[C@H](CCC(=O)O)NC(=O)c2cc(NC(=O)C3CCOCC3)cc(-c3ccccc3)n2)CC1
> 10 µM | 0.0028 µM | CCCCCOC(=O)N1CCN(C(=O)[C@H](CCC(=O)O)NC(=O)c2cc(CCCCCO)cc(-c3ccccc3)n2)CC1
> 10 µM | 0.0014 µM | CCCCCOC(=O)N1CCN(C(=O)[C@H](CCC(=O)O)NC(=O)c2cc(NC(=O)OCCOC)cc(-c3ccccc3)n2)CC1
70 µM | 0.018 µM | O=C(O)CC[C@H](NC(=O)c1cccc(-c2ccccc2)n1)C(=O)N1CCN(C(=O)OCCCC(F)(F)F)CC1
82 µM | 0.046 µM | O=C(O)CC[C@H](NC(=O)c1cccc(-c2ccccc2)n1)C(=O)N1CCN(C(=O)OCC2CCCC2)CC1
> 10 µM | 0.0027 µM | CCCCCOC(=O)N1CCN(C(=O)[C@H](CCC(=O)O)NC(=O)c2cc(NC(=O)NC(C)C)cc(-c3ccccc3)n2)CC1
39 µM | 0.009 µM | CCNC(=S)N1CCN(C(=O)[C@H](CCC(=O)O)NC(=O)c2cccc(-c3ccccc3)n2)CC1
19 µM | – | CCCCCCOC(=O)N1CCN(C(=O)[C@H](CCC(=O)O)NC(=O)c2cccc(-c3ccccc3)n2)CC1
28 µM | – | CCCCOC(=O)N1CCN(C(=O)[C@H](CCC(=O)O)NC(=O)c2cccc(-c3ccccc3)n2)CC1
> 50 µM | 0.484 µM | CCOC(=O)N1CCN(C(=O)[C@H](CCC(=O)O)NC(=O)c2cc(-c3ccccc3)nc(-c3ccccc3)c2)CC1
80 µM | 0.288 µM | CCNC(=O)N1CCN(C(=O)[C@H](CCC(=O)O)NC(=O)c2cccc(-c3ccccc3)n2)CC1
> 10 µM | 0.003 µM | CCCCCOC(=O)N1CCN(C(=O)[C@H](CCC(=O)O)NC(=O)c2cc(NC(=O)CN3CCOCC3)cc(-c3ccccc3)n2)CC1
74 µM | 1.19 µM | CCOC(=O)N1CCN(C(=O)[C@H](CCC(=O)O)NC(=O)c2nccc(-c3ccccc3)n2)CC1
> 10 µM | 0.0058 µM | CCCCCOC(=O)N1CCN(C(=O)[C@H](CCC(=O)O)NC(=O)c2cc(NC(=O)N3CCCCC3)cc(-c3ccccc3)n2)CC1
> 10 µM | 0.025 µM | CCCCCOC(=O)N1CCN(C(=O)[C@H](CCC(=O)O)NC(=O)c2cc(NC(=O)COC)cc(-c3ccccc3)n2)CC1
62 µM | – | CCCOC(=O)N1CCN(C(=O)[C@H](CCC(=O)O)NC(=O)c2cccc(-c3ccccc3)n2)CC1
56 µM | – | CCCCCCCOC(=O)N1CCN(C(=O)[C@H](CCC(=O)O)NC(=O)c2cccc(-c3ccccc3)n2)CC1
15 µM | – | CCCCCOC(=O)N1CCN(C(=O)[C@H](CCC(=O)O)NC(=O)c2cccc(-c3ccccc3)n2)CC1
